The values below come from ChEMBL document CHEMBL1158468, “Synthesis, structure-activity relationships, and in vivo evaluation of N3-phenylpyrazinones as novel corticotropin-releasing factor-1 (CRF1) receptor antagonists” (J Med Chem, 2009).

The structures appear in SMILES notation.

By IC50 is commonly meant the concentration that inhibits the measured activity by half. Low readings indicate higher potency, high ones lower potency.

One experiment has as its target T1, Corticotropin-releasing factor receptor 1 (Rattus norvegicus, UniProt P35353).
T1 sequence (P35353 whole entry): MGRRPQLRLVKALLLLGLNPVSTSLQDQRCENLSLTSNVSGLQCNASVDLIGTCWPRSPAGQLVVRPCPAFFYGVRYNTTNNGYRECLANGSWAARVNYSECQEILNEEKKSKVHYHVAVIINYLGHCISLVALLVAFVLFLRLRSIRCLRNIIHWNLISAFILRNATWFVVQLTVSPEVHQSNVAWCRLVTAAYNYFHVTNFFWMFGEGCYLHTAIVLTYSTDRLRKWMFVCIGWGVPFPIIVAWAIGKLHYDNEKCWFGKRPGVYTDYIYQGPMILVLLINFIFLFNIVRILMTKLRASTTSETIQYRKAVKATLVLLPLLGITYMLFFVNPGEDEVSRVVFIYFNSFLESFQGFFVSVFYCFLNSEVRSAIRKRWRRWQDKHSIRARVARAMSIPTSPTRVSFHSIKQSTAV
The experiment in a line: Displacement of [125I]Tyr-ovine-CRF from CRF1 receptor in rat frontal cortex homogenate by gamma counting. It counts as tissue-based. A digest of the protocol:
(§1)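 Washed homogenates of frozen rat frontal cortex (CRF1, 25 μg/well) or porcine choroid plexus (CRF2, 10 μg/well) in 50 mM Hepes pH 7.0, 10 mM MgCl2, 2 mM EGTA, protease inhibitors, 0.005% Triton X-100. Ligand 150 pM 125I-ovine-CRF (CRF1) or 100 pM 125I-sauvagine (CRF2). Incubation 2 h at 21 °C, then filtration and gamma counting. Nonspecific binding: 1 μM CRF1 reference antagonist or 1 μM α-helical CRF(9-41). IC50 from 5- or 10-point curves by nonlinear regression.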
In general terms: Displacement assays read how much labelled ligand stays bound in the presence of the test substance.
On to `CCCC(CCC)n1cc(Cl)nc(Nc2cc(C)c(OC)cc2C)c1=O`, for which the IC50 was 0.62 nM. Consider `CC[C@H](C1CC1)n1cc(Cl)nc(Nc2cc(C)c(C)cc2C)c1=O`, for which the IC50 was 2.4 nM.

The compound `COc1ccc(Nc2nc(Br)cn([C@H](C)C3CC3)c2=O)c(C(F)(F)F)n1` came in with an IC50 of 1.2 nM. `COC[C@@H](C)n1cc(Cl)nc(Nc2cc(C)c(OC)cc2C)c1=O` showed an IC50 of 1.7 nM.

For the compound `CC[C@H](C1CC1)n1cc(Cl)nc(Nc2c(C)cc(OC)cc2C)c1=O`, the IC50 was 0.52 nM.

For `COC[C@@H](C1CC1)n1cc(Cl)nc(Nc2cc(C)c(O)cc2C)c1=O`, the IC50 was found to be 280 nM. Compound `CC[C@H](C1CC1)n1cc(Cl)nc(Nc2ccc(Cl)cc2)c1=O` yielded an IC50 of 180 nM. As for `CC[C@H](C1CC1)n1cc(Cl)nc(Nc2c(Cl)cc(C#N)cc2Cl)c1=O`, the IC50 is 1.2 nM. `CC[C@H](C1CC1)n1cc(Cl)nc(Nc2ccc(C)cc2C)c1=O` registered an IC50 of 6.6 nM. `CC[C@H](COC)n1cc(Cl)nc(Nc2c(C)cc(C)cc2C)c1=O` displayed an IC50 of 1.4 nM. Compound `COCC(COC)n1cc(Cl)nc(Nc2c(C)cc(C)cc2C)c1=O` had a half-inhibitory concentration (IC50) of 16 nM.

In turn, `COc1ccc(Nc2nccn([C@H](C)C3CC3)c2=O)c(C(F)(F)F)n1` displayed an IC50 of 150 nM.

For `CC[C@H](C1CC1)n1cc(Cl)nc(N(CC)c2cc(C)c(C)cc2C)c1=O`, the half-inhibitory concentration (IC50) was 1.5 nM. The compound `CCC(CC)Cn1cc(Cl)nc(Nc2cc(C)c(OC)cc2C)c1=O` displayed an IC50 of 76 nM. Compound `COc1cc(Cl)c2c(c1)CCN2c1nc(Cl)cn([C@H](C)C2CC2)c1=O` had an IC50 of 0.62 nM.

`Cc1cc(C)c(Nc2nc(Cl)cn([C@@H](CO)C3CC3)c2=O)c(C)c1` displayed an IC50 of 35 nM. The compound `CCOc1cc(C)c(Nc2nc(Cl)cn([C@@H](COC)C3CC3)c2=O)cc1C` came in with a half-inhibitory concentration (IC50) of 1.5 nM.

`C=Cc1cn([C@H](C)C2CC2)c(=O)c(Nc2ccc(OC)nc2C(F)(F)F)n1` gave an IC50 of 1200 nM. For `CC[C@H](COC)n1cc(Cl)nc(Nc2cc(C)c(OC)cc2C)c1=O`, the IC50 was determined as 0.59 nM. As for `COC[C@@H](C)n1cc(Cl)nc(Nc2c(C)cc(C)cc2C)c1=O`, the IC50 was determined as 12 nM. Still for that read-out and setting: the same measure for `CCC(CC)n1cc(Cl)nc(Nc2c(C)cc(C)cc2C)c1=O`: 2.9 nM; for `C[C@H](C1CC1)n1cc(Cl)nc(Nc2c(Cl)cc(C#N)cc2Cl)c1=O`: 2.4 nM. Compound `CC[C@H](C1CC1)n1cc(Cl)nc(Nc2cc(C)c(OC)cc2C)c1=O` displayed an IC50 of 0.27 nM.

The compound `CC[C@H](C1CC1)n1cc(Cl)nc(N(CC)c2c(C)cc(C)cc2C)c1=O` came in with an IC50 of 4.6 nM. The compound `CCc1cn([C@H](C)C2CC2)c(=O)c(Nc2ccc(OC)nc2C(F)(F)F)n1` came in with an IC50 of 180 nM. In turn, `COCC(COC)n1cc(Cl)nc(Nc2cc(C)c(OC)cc2C)c1=O` showed an IC50 of 2.1 nM. `COC[C@@H](C1CC1)n1cc(Cl)nc(Nc2cc(C)c(OCc3ccccc3)cc2C)c1=O` came in with an IC50 of 910 nM. `COc1ccc(Nc2nc(C)cn([C@H](C)C3CC3)c2=O)c(C(F)(F)F)n1` registered an IC50 of 3.8 nM. With `COc1cc(Br)c2c(c1)OCCN2c1nc(Cl)cn([C@H](C)C2CC2)c1=O`, the IC50 turned out to be 19 nM. As to `CCN(c1c(Cl)cc(OC)cc1Cl)c1nccn([C@H](C)C2CC2)c1=O`, the IC50 is 34 nM. `CCC(CC)Cn1cc(Cl)nc(Nc2c(C)cc(C)cc2C)c1=O` yielded a half-maximal inhibitory concentration (IC50) of 39 nM. The same measure, in the same setting: as for `CCCC(CCC)n1cc(Cl)nc(Nc2c(C)cc(C)cc2C)c1=O`, the figure is 2.4 nM; as for `COc1cc(Cl)c(Nc2nc(Cl)cn([C@H](C)C3CC3)c2=O)c(Cl)c1`, 1.1 nM. Same read-out and setting: as for `C#Cc1cn([C@H](C)C2CC2)c(=O)c(Nc2ccc(OC)nc2C(F)(F)F)n1`, the figure is 5.6 nM; as for `COc1ccc(Nc2nc(Cl)cn([C@H](C)C3CC3)c2=O)c(C(F)(F)F)n1`, 1.8 nM; as for `CC[C@H](C1CC1)n1cc(Cl)nc(Nc2c(C)cccc2Cl)c1=O`, 9.3 nM. As for `CCC(CC)n1cc(Cl)nc(Nc2cc(C)c(OC)cc2C)c1=O`, the IC50 stood at 0.8 nM. With `CC[C@H](C1CC1)n1cc(Cl)nc(Nc2c(C)cc(Cl)cc2Cl)c1=O`, the concentration for half-maximal inhibition (IC50) was 0.53 nM. `Cc1cc(C)c(Nc2nc(Cl)cn([C@H](C)C3CC3)c2=O)c(C)c1` gave an IC50 of 1.7 nM. On the same count and under the same terms, as for `COc1ccc(Nc2nc(C#N)cn([C@H](C)C3CC3)c2=O)c(C(F)(F)F)n1`, the figure is 6.7 nM. With `CC[C@H](C1CC1)n1cc(Cl)nc(Nc2c(C)cc(C)cc2C)c1=O`, the IC50 came to 0.63 nM. Regarding `C[C@@H](C1CC1)n1cc(Cl)nc(Nc2c(Cl)cc(C#N)cc2Cl)c1=O`, the IC50 was determined as 6.3 nM. The compound `COC[C@H](C)n1cc(Cl)nc(Nc2cc(C)c(OC)cc2C)c1=O` had an IC50 of 5.8 nM.

`COc1cc(Br)c2c(c1)CCN2c1nc(Cl)cn([C@H](C)C2CC2)c1=O` displayed an IC50 of 0.94 nM. Same read-out and setting: as for `CCC(C1CC1)n1cc(Cl)nc(Nc2c(Cl)cc(C#N)cc2Cl)c1=O` (single isomer, unassigned), the figure is 2.8 nM; as for `COc1cc(C)c(Nc2nc(Cl)cn([C@@H](CO)C3CC3)c2=O)cc1C`, 10 nM.

With `COC[C@@H](C1CC1)n1cc(Cl)nc(Nc2c(C)cc(C)cc2C)c1=O`, the IC50 worked out at 1.3 nM. Same read-out and setting: the same measure for `COc1cc(C)c(Nc2nc(Cl)cn([C@H](C)C3CC3)c2=O)cc1C`: 0.42 nM. Take `COC[C@H](C1CC1)n1cc(Cl)nc(Nc2cc(C)c(OC)cc2C)c1=O`: the IC50 amounted to 0.29 nM.

Biological target in a further experiment: not listed separately
The experiment in a line: Displacement of [125I]sauvagine from CRF2 receptor in pig choroid plexus homogenate by gamma counting. It counts as tissue-based, Sus scrofa. The procedure, abridged:
as §1
`COC[C@H](C1CC1)n1cc(Cl)nc(Nc2cc(C)c(OC)cc2C)c1=O` showed an IC50 of over 10000 nM.
